Laboratory results from ChEMBL document CHEMBL1156446, “c-Src protein kinase inhibitors block assembly and maturation of dengue virus” (Proc Natl Acad Sci U S A, 2007).
Calls of active or inactive are those of the source. The calls are words filed in the database; no cut-off is given here.

How the values were obtained:
Dengue virus [1] = experiment: Antiviral activity against Dengue virus infected in african green monkey Vero cells administered after viral challenge after 3 days by viral plaque assay; type: functional, organism-based
In short: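 Cells were seeded at 1 × 10^4 per well and infected with DENV at moi 1. Protein kinase inhibitors were then added at two noncytotoxic concentrations, set beforehand by MTT assay in Vero cells. After 3 days, infectious yield in the supernatant was titrated by plaque assay. Activity was called at ≥five-fold (0.7 log) titer decrease.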

Dengue virus [2] = experiment: Antiviral activity against Dengue virus infected in african green monkey Vero cells administered before viral challenge after 3 days by viral plaque assay; type: functional, organism-based
In short: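 Monolayers seeded at 1 × 10^4 cells per well were pretreated for 180 min at 37°C with inhibitor at two noncytotoxic concentrations. They were then inoculated with DENV at moi 1 for 60 min at 37°C. Supernatant harvested 3 days postinfection was titrated by plaque assay. Activity was called at ≥five-fold (0.7 log) titer decrease.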

Dengue virus [3] = experiment: Inhibition of viral spread in Dengue virus-infected asian tiger mosquito C6/36 cells assessed as accumulation of viral envelope protein within perinuclear region at 2.5 uM after 4 days by immunofluorescence assay relative to control; type: functional, organism-based
In short: (§1)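 Vero, Huh-7 or C6/36 cells were infected with DENV2 at moi 1 and then treated with 2.5 μM inhibitor or DMSO. Cells were fixed at days 4, 5 and 6 postinfection and stained for envelope protein by immunofluorescence. Envelope localization, including perinuclear accumulation, and infection of surrounding cells were compared with the DMSO control.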

[4] = Inhibition of PDGFR
Dengue virus [5] = experiment: Inhibition of viral spread in Dengue virus-infected asian tiger mosquito C6/36 cells assessed as accumulation of viral envelope protein within perinuclear region at 2.5 uM after 6 days by immunofluorescence assay relative to control; type: functional, organism-based; in short: as §1
[6] = Inhibition of p38 MAPK
dengue virus type 2 [7] = experiment: Antiviral activity against Dengue virus 2 infected in asian tiger mosquito C6/36 cells; type: functional, organism-based
In short: (§2)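 Vero, Huh-7 or C6/36 cells were infected with DENV2 at moi 1. Inhibitor was then added at noncytotoxic concentrations of 50 nM–5 μM for three days. Virus titer in the culture supernatant was measured by plaque assay.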

dengue virus type 2 [8] = experiment: Inhibition of Dengue virus 2 assembly in african green monkey Vero cells assessed as virus-induced membrane structures at 2.5 uM after 4 days postinfection by electron microscopy; type: functional, organism-based
In short: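 DENV2-infected Vero cells were treated with 2.5 μM inhibitor, with DMSO-treated infected cells and DMSO-treated mock-infected cells as controls. At 4 days postinfection, cells were fixed in 2.5% glutaraldehyde plus 2.0% paraformaldehyde at 4°C for 24 h. Samples were embedded, sectioned and examined by transmission electron microscopy for virus particles and virus-induced membranes.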

dengue virus type 2 [9] = experiment: Antiviral activity against Dengue virus 2 infected in african green monkey Vero cells; type: functional, organism-based; in short: as §2
Dengue virus [10] = experiment: Inhibition of viral spread in Dengue virus-infected human Huh7 cells assessed as accumulation of viral envelope protein within perinuclear region at 2.5 uM after 4 days by immunofluorescence assay relative to control; type: functional, organism-based; conditions: Huh-7; in short: as §1
dengue virus type 3 = experiment: Antiviral activity against Dengue virus 3 H87 infected in african green monkey Vero cells; type: functional, organism-based
Poliovirus 1 = experiment: Antiviral activity against Poliovirus 1 infected in african green monkey Vero cells; type: functional, organism-based
dengue virus type 4 = experiment: Antiviral activity against Dengue virus 4 H241 infected in african green monkey Vero cells; type: functional, organism-based
Dengue virus [11] = experiment: Inhibition of viral spread in Dengue virus-infected human Huh7 cells assessed as accumulation of viral envelope protein within perinuclear region at 2.5 uM after 6 days by immunofluorescence assay relative to control; type: functional, organism-based; conditions: Huh-7; in short: as §1
Dengue virus [12] = experiment: Inhibition of viral spread in Dengue virus-infected human Huh7 cells assessed as accumulation of viral envelope protein within perinuclear region at 2.5 uM after 5 days by immunofluorescence assay relative to control; type: functional, organism-based; conditions: Huh-7; in short: as §1
Dengue virus [13] = experiment: Inhibition of viral spread in Dengue virus-infected african green monkey Vero cells assessed as accumulation of viral envelope protein within perinuclear region at 2.5 uM after 6 days by immunofluorescence assay relative to control; type: functional, organism-based; in short: as §1
Dengue virus [14] = experiment: Inhibition of viral spread in Dengue virus-infected asian tiger mosquito C6/36 cells assessed as accumulation of viral envelope protein within perinuclear region at 2.5 uM after 5 days by immunofluorescence assay relative to control; type: functional, organism-based; in short: as §1
dengue virus type 1 = experiment: Antiviral activity against Dengue virus 1 Hawaii infected in african green monkey Vero cells; type: functional, organism-based
Dengue virus [15] = experiment: Inhibition of viral spread in Dengue virus-infected african green monkey Vero cells assessed as accumulation of viral envelope protein within perinuclear region at 2.5 uM after 5 days by immunofluorescence assay relative to control; type: functional, organism-based; in short: as §1
Dengue virus [16] = experiment: Inhibition of viral spread in Dengue virus-infected african green monkey Vero cells assessed as accumulation of viral envelope protein within perinuclear region at 2.5 uM after 4 days by immunofluorescence assay relative to control; type: functional, organism-based; in short: as §1
dengue virus type 2 [17] = experiment: Antiviral activity against Dengue virus 2 infected in human Huh7 cells; type: functional, organism-based; conditions: Huh-7; in short: as §2
Modoc virus = experiment: Antiviral activity against Modoc virus M544 infected in african green monkey Vero cells; type: functional, organism-based
dengue virus type 2 [18] = experiment: Antiviral activity against Dengue virus 2 NGC infected in african green monkey Vero cells after 3 days by immunofluorescence assay; type: functional, organism-based; conditions: 72 h
In short: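 DENV2 NGC was adsorbed to Vero monolayers at moi 1 for 60 min at 37°C with 5% CO2, then washed with PBS. Inhibitor was added at 0.02–10 μM final in 0.25% DMSO and incubated for 3 days. Cells were fixed and stained with anti-E mAb, FITC secondary and DAPI. Infected cells were counted in four automated-microscope fields per well and compared with DMSO-treated infected wells. IC50 came from nonlinear regression.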

For `O=C1Cc2c([nH]c3ccc(Br)cc23)-c2ccccc2N1`, the Activity (Dengue virus [1]) was “Active”.

For `Cn1cc(/C=C2\C(=O)Nc3ccc(S(N)(=O)=O)cc32)c2ccccc21`, the Activity (Dengue virus [2]) was “Active” and the Activity (Dengue virus [1]) was “Active”.

In the case of `N#C/C(=C\c1ccc(O)c(O)c1)C(N)=O`, the Activity (Dengue virus [1]) is reported as “Active”.

In the case of `NC(=O)c1cccc(-c2cc(Nc3ccc(OC(F)(F)F)cc3)ncn2)c1`, the Activity (Dengue virus [2]) is reported as “Active” and the Activity (Dengue virus [1]) is reported as “Active”.

In the case of `Cc1nc(Nc2ncc(C(=O)Nc3c(C)cccc3Cl)s2)cc(N2CCN(CCO)CC2)n1` [DASATINIB], the Activity (Dengue virus [3]) is reported as “Active”, the IC50 [4] is reported as 28 nM and the Activity (Dengue virus [5]) is reported as “Active”. The IC50 [6] was 100 nM, the Activity (dengue virus type 2 [7]) was “Dose-dependent effect” and the Activity (dengue virus type 2 [8]) was “Active”. For the same compound, the Activity (dengue virus type 2 [9]) was “Dose-dependent effect”, the Activity (Dengue virus [10]) was “Active” and the Activity (dengue virus type 3) was “Dose-dependent effect”. For the same compound, the Activity (Poliovirus 1) was “inactive”, the Activity (dengue virus type 4) was “Dose-dependent effect” and the Activity (Dengue virus [11]) was “Active”. The Activity (Dengue virus [12]) was “Active”, the Activity (Dengue virus [1]) was “Active” and the Activity (Dengue virus [13]) was “Active”. The Activity (Dengue virus [14]) was “Active”, the Activity (dengue virus type 1) was “Dose-dependent effect” and the Activity (Dengue virus [15]) was “Active”. The Activity (Dengue virus [16]) was “Active”, the Activity (dengue virus type 2 [17]) was “Dose-dependent effect” and the Activity (Modoc virus) was “Dose-dependent effect”.

For `CNc1ncc2c(n1)N(C)C(=O)N(c1cc(NC(=O)c3cc(-n4cnc(C)c4)cc(C(F)(F)F)c3)ccc1C)C2`, the Activity (Dengue virus [2]) was “Active” and the Activity (Dengue virus [1]) was “Active”.

For `Brc1c(Br)c(Br)c2[nH]nnc2c1Br`, the Activity (Dengue virus [2]) was “Active” and the Activity (Dengue virus [1]) was “Active”.

With `Cc1ccc(NC(=O)c2ccc(CN3CCN(C)CC3)cc2)cc1Nc1nccc(-c2cccnc2)n1` the Activity (Dengue virus [2]) was “Active”.

With `COc1cc2ncnc(Nc3cccc(Br)c3)c2cc1OC` the Activity (Dengue virus [1]) was “Active”.

With `CCN(CC)CCNC(=O)c1c(C)[nH]c(/C=C2\C(=O)Nc3ccc(Cl)cc32)c1C` the Activity (Dengue virus [1]) was “Active”.

For `O=C(O)c1cc(NCc2cc(O)ccc2O)ccc1O`, the Activity (Dengue virus [1]) was “Active”.

In the case of `O=C(O)c1cc(N(Cc2ccccc2O)Cc2cc(O)ccc2O)ccc1O`, the Activity (Dengue virus [1]) is reported as “Active”.

With `Cc1ccc(Nc2nccc(-c3ccccc3)n2)cc1F` the Activity (Dengue virus [2]) was “Active”.

`COc1c(C)c2c(c(O)c1C/C=C(\C)CCC(=O)O)C(=O)OC2` [MYCOPHENOLIC ACID] showed an EC50 (dengue virus type 2 [18]) of 5700 nM.

With `COc1cc2ncnc(Nc3ccc(Oc4ccccc4)cc3)c2cc1OC` the Activity (Dengue virus [2]) was “Active” and the Activity (Dengue virus [1]) was “Active”.

For `O=S(=O)(c1cccc2c(I)cccc12)N1CCCNCC1`, the Activity (Dengue virus [1]) was “Active”.

With `CC(C)(C)c1nc2c3ccc(F)cc3c3c(=O)[nH]ccc3c2[nH]1` the Activity (Dengue virus [2]) was “Active”.

In the case of `CN1CCN(CCOc2cc(OC3CCOCC3)c3c(Nc4c(Cl)ccc5c4OCO5)ncnc3c2)CC1`, the Activity (Dengue virus [3]) is reported as “Active”, the Activity (Dengue virus [5]) is reported as “Active” and the Activity (dengue virus type 2 [7]) is reported as “Dose-dependent effect”. The Activity (dengue virus type 2 [9]) was “Dose-dependent effect”, the Activity (Dengue virus [10]) was “Active” and the Activity (Dengue virus [11]) was “Active”. The Activity (Dengue virus [12]) was “Active”, the Activity (Dengue virus [1]) was “Active” and the Activity (Dengue virus [13]) was “Active”. For the same compound, the Activity (Dengue virus [14]) was “Active”, the Activity (Dengue virus [15]) was “Active” and the Activity (Dengue virus [16]) was “Active”. For the same compound, the Activity (dengue virus type 2 [17]) was “Dose-dependent effect”.
